The values that follow come from ChEMBL document CHEMBL3580579, “Anti-inflammatory Hydrolyzable Tannins from Myricaria bracteata” (J Nat Prod, 2015).

Data set [1] in a line: Antioxidant activity assessed as hydroxy radical-scavenging activity. Format: physicochemical. An outline of the steps: (§1)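 Radical scavenging of each tannin measured against DPPH and hydroxy radicals by literature methods, with BHT and Trolox as reference antioxidants.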
Data set [2] can be described thus: Antioxidant activity assessed as DPPH radical-scavenging activity incubated for 30 mins by spectrophotometry. Format: physicochemical. The essentials: as §1
In general terms: The DPPH test is a chemical assay of radical scavenging.

The test system of data set [3] is J774. The experiment in a line: Increase in cell viability of mouse J774 cells at 0.01 to 10 uM by MTT assay. The class given is functional, cell-based.
Data set [4] deals with Mus musculus. The experiment in a line: Anti-inflammatory activity in mouse model of croton oil-induced ear edema assessed as inhibition of ear swelling at 200 mg/kg, sc. Format: functional.
Another data set has as its system Liver microsome. Briefly: Antioxidant activity assessed as inhibition of Fe2+-cysteine-induced lipid peroxidation in rat liver microsomes incubated for 30 mins by thiobarbituric acid based assay. Format: functional. Conditions: 0.5 h.
The test system of data set [5] is Mus musculus. The experiment in a line: Anti-inflammatory activity in mouse model of croton oil-induced ear edema assessed as inhibition of ear swelling at 50 mg/kg, sc. The class given is functional.
The test system of data set [6] is Mus musculus. The experiment in a line: Anti-inflammatory activity in mouse model of croton oil-induced ear edema assessed as inhibition of ear swelling at 100 mg/kg, sc. Format: functional.
In data set [7] the test system is Mus musculus. The experiment in a line: Anti-inflammatory activity in mouse model of carrageenan-induced paw edema assessed as inhibition of paw edema at 50 mg/kg, sc. Format: functional. Background: In the carrageenan paw model, swelling and tenderness develop within hours.
The subject of data set [8] is Mus musculus. Briefly: Anti-inflammatory activity in DBA/1 mouse model of collagen induced arthritis assessed as inhibition of disease progression and development at 20 mg/kg, sc measured on day 57. Format: functional. Conditions: DBA/1, sc, 1368 h.
Data set [9] has as its system J774. The experiment in a line: Inhibition of nitric oxide production in LPS-induced mouse J774 cells at 0.01 to 10 uM incubated for 24 hrs by Griess reaction based assay. Format: functional, cell-based.
Data set [10] relates to J774. The experiment in a line: Inhibition of TNFalpha production in LPS-induced mouse J774 cells at 0.01 to 10 uM. The class given is functional, cell-based.
The subject of data set [11] is J774. The experiment in a line: Inhibition of IL6 production in LPS-induced mouse J774 cells at 0.01 to 10 uM. The class given is functional, cell-based.

Structures are written as SMILES. pIC50: −log10 of the molar value. Activity calls are given as the source filed them. No cut-off for these calls is given here.

A word on the pIC50: it is −log10 of the IC50, conventionally taken in molar units. As for `O=C1O[C@@H]2O[C@H](CO)[C@@H](O)[C@H](OC(=O)c3cc(O)c(O)c(O)c3)[C@H]2OC(=O)c2cc(Oc3c(C(=O)O[C@H]4C(O)O[C@@H]5COC(=O)c6cc(O)c(O)c(O)c6-c6c(cc(O)c(O)c6O)C(=O)O[C@H]5[C@@H]4OC(=O)c4cc(O)c(O)c(O)c4)cc(O)c(O)c3O)c(O)c(O)c2Oc2cc1cc(O)c2O` (stereo partly drawn), the pIC50 in [1] was 4.80; in [2], 5.62.
As to `O=C1O[C@@H]2O[C@@H]3COC(=O)c4cc(O)c(O)c(O)c4-c4c(cc(O)c(O)c4O)C(=O)O[C@H]3[C@H](OC(=O)c3cc(O)c(O)c(O)c3)[C@H]2OC(=O)c2cc(Oc3c(C(=O)O[C@H]4C(O)O[C@H](CO)[C@@H](O)[C@@H]4OC(=O)c4cc(O)c(O)c(O)c4)cc(O)c(O)c3O)c(O)c(O)c2Oc2cc1cc(O)c2O` (stereo partly drawn), the pIC50 was 4.43 in data set [1] and 5.33 in data set [2].
Take `O=C(O[C@@H]1O[C@@H]2COC(=O)c3cc(O)c(O)c(O)c3-c3c(cc(O)c(O)c3O)C(=O)O[C@H]2[C@H](OC(=O)c2cc(O)c(O)c(O)c2)[C@H]1OC(=O)c1cc(O)c(O)c(O)c1Oc1cc2c(c(O)c1O)Oc1cc(cc(O)c1O)C(=O)O[C@@H]1O[C@@H]3COC(=O)c4cc(O)c(O)c(O)c4-c4c(cc(O)c(O)c4O)C(=O)O[C@H]3[C@H](OC(=O)c3cc(O)c(O)c(O)c3)[C@H]1OC2=O)c1cc(O)c(O)c(Oc2c(C(=O)O[C@H]3[C@H](OC(=O)c4cc(O)c(O)c(O)c4)O[C@H](CO)[C@@H](O)[C@@H]3OC(=O)c3cc(O)c(O)c(O)c3)cc(O)c(O)c2O)c1`: the pIC50 was 4.32 in [1] and 5.51 in [2]. Moreover, in the data set on J774 [3], the result was Active.
For `O=C1O[C@@H]2O[C@@H]3COC(=O)c4cc(O)c(O)c(O)c4-c4c(cc(O)c(O)c4O)C(=O)O[C@H]3[C@H](OC(=O)c3cc(O)c(O)c(O)c3)[C@H]2OC(=O)c2cc(Oc3c(C(=O)O[C@H]4[C@H](OC(=O)c5cc(O)c(O)c(O)c5)O[C@H](CO)[C@@H](O)[C@@H]4OC(=O)c4cc(O)c(O)c(O)c4)cc(O)c(O)c3O)c(O)c(O)c2Oc2cc1cc(O)c2O`, the pIC50 in data set [1] is 4.79; in data set [2], 5.35. Moreover, the result in the data set with J774 [3] was Active.
As for `O=C1O[C@@H]2O[C@@H]3COC(=O)c4cc(O)c(O)c(O)c4-c4c(cc(O)c(O)c4O)C(=O)O[C@H]3[C@H](OC(=O)c3cc(O)c(O)c(O)c3)[C@H]2OC(=O)c2cc(O)c(O)c(O)c2Oc2cc(cc(O)c2O)C(=O)O[C@@H]2O[C@@H]3COC(=O)c4cc(O)c(O)c(O)c4-c4c(cc(O)c(O)c4O)C(=O)O[C@H]3[C@H](OC(=O)c3cc(O)c(O)c(O)c3)[C@H]2OC(=O)c2cc(O)c(O)c(O)c2Oc2cc1cc(O)c2O`, the pIC50 was 4.37 in data set [1] and 5.35 in data set [2]. Besides, in the data set on J774 [3], the outcome was Active.
For `O=C(O[C@@H]1O[C@@H]2COC(=O)c3cc(O)c(O)c(O)c3-c3c(cc(O)c(O)c3O)C(=O)O[C@H]2[C@H](OC(=O)c2cc(O)c(O)c(O)c2)[C@H]1OC(=O)c1cc(O)c(O)c(O)c1Oc1cc(C(=O)O[C@@H]2O[C@@H]3COC(=O)c4cc(O)c(O)c(O)c4-c4c(cc(O)c(O)c4O)C(=O)O[C@H]3[C@H](OC(=O)c3cc(O)c(O)c(O)c3)[C@H]2OC(=O)c2cc(O)c(O)c(O)c2Oc2cc3c(c(O)c2O)Oc2cc(cc(O)c2O)C(=O)O[C@@H]2O[C@@H]4COC(=O)c5cc(O)c(O)c(O)c5-c5c(cc(O)c(O)c5O)C(=O)O[C@H]4[C@H](OC(=O)c4cc(O)c(O)c(O)c4)[C@H]2OC3=O)cc(O)c1O)c1cc(O)c(O)c(O)c1`, the pIC50 in data set [1] was 4.26; in data set [2] it was 5.37. Moreover, in the data set with J774 [3], the outcome was Active.
In general, inhibition in vivo refers to the relative decrease from the control value, in per cent. Take `COc1cc(C(=O)O[C@@H]2[C@@H](OC(=O)c3cc(OC)c(OC)c(OC)c3Oc3cc4c(c(OC)c3OC)Oc3cc(cc(OC)c3OC)C(=O)O[C@@H]3O[C@@H]5COC(=O)c6cc(OC)c(OC)c(OC)c6-c6c(cc(OC)c(OC)c6OC)C(=O)O[C@H]5[C@H](OC(=O)c5cc(OC)c(OC)c(OC)c5)[C@H]3OC4=O)[C@H](OC)O[C@@H]3COC(=O)c4cc(OC)c(OC)c(OC)c4-c4c(cc(OC)c(OC)c4OC)C(=O)O[C@@H]23)cc(OC)c1OC`: the pIC50 in data set [1] and in [2] was under 4.00 in each case. The inhibition in vivo at 200 mg/kg in the data set on Mus musculus [4] was -0.7%.
With `COc1cc(C(=O)O[C@@H]2[C@H]3OC(=O)c4cc(Oc5c(C(=O)O[C@H]6[C@@H](OC)O[C@@H]7COC(=O)c8cc(OC)c(OC)c(OC)c8-c8c(cc(OC)c(OC)c8OC)C(=O)O[C@H]7[C@@H]6OC(=O)c6cc(OC)c(OC)c(OC)c6)cc(OC)c(OC)c5OC)c(OC)c(OC)c4Oc4cc(cc(OC)c4OC)C(=O)O[C@@H]3O[C@@H]3COC(=O)c4cc(OC)c(OC)c(OC)c4-c4c(cc(OC)c(OC)c4OC)C(=O)O[C@@H]23)cc(OC)c1OC`, the pIC50 in [1] and in data set [2] was under 4.00 each time. The inhibition in vivo at 200 mg/kg in the data set on Mus musculus [4] is 2.1%.
Turning to `Cc1cc(C(C)(C)C)c(O)c(C(C)(C)C)c1` [BUTYLATED HYDROXYTOLUENE], the pIC50 in data set [1] was 4.65; in [2] it was 5.15.
In the case of `O=C(O)c1cc(O)c(O)c(O)c1` [GALLIC ACID], the pIC50 was 4.81 in [1] and 5.14 in data set [2].
In the case of `O=C(O[C@@H]1O[C@@H]2COC(=O)c3cc(O)c(O)c(O)c3-c3c(cc(O)c(O)c3O)C(=O)O[C@H]2[C@H](OC(=O)c2cc(O)c(O)c(O)c2)[C@H]1OC(=O)c1cc(O)c(O)c(O)c1-c1c(C(=O)O[C@@H]2O[C@@H]3COC(=O)c4cc(O)c(O)c(O)c4-c4c(cc(O)c(O)c4O)C(=O)O[C@H]3[C@H](OC(=O)c3cc(O)c(O)c(O)c3)[C@H]2OC(=O)c2cc(O)c(O)c(O)c2)cc(O)c(O)c1O)c1cc(O)c(O)c(O)c1` [HIRTELLIN A], the figures for the pIC50 (in the data set with Liver microsome; in data set [1]; in [2]) were 4.81, 4.41 and 5.34, respectively. In addition, the outcome in the data set with J774 [3] was Active.
Turning to `O=C(O[C@@H]1O[C@@H]2COC(=O)c3cc(O)c(O)c(O)c3-c3c(cc(O)c(O)c3O)C(=O)O[C@H]2[C@H](OC(=O)c2cc(O)c(O)c(O)c2)[C@H]1OC(=O)c1cc(O)c(O)c(O)c1Oc1cc2c(c(O)c1O)Oc1cc(cc(O)c1O)C(=O)O[C@@H]1O[C@@H]3COC(=O)c4cc(O)c(O)c(O)c4-c4c(cc(O)c(O)c4O)C(=O)O[C@H]3[C@H](OC(=O)c3cc(O)c(O)c(O)c3)[C@H]1OC2=O)c1cc(O)c(O)c(O)c1` [HIRTELLIN B], the pIC50 in the data set on Liver microsome is 4.31; in [1], 4.40; in data set [2], 5.39. Further, in the data set on J774 [3], the result was Active.
On to `O=C(O[C@@H]1O[C@@H]2COC(=O)c3cc(O)c(O)c(O)c3-c3c(cc(O)c(O)c3O)C(=O)O[C@H]2[C@H](OC(=O)c2cc(O)c(O)c(O)c2)[C@H]1OC(=O)c1cc(O)c(O)c(O)c1Oc1cc2c(c(O)c1O)Oc1cc(cc(O)c1O)C(=O)O[C@@H]1O[C@H](CO)[C@@H](O)[C@H](OC(=O)c3cc(O)c(O)c(O)c3)[C@H]1OC2=O)c1cc(O)c(O)c(O)c1` [NILOTININ D8], for which the values for the pIC50 in data set [1] and in [2] were 4.49 and 5.33, respectively. Besides, the outcome with J774 [3] was Active.
Regarding `O=C1O[C@@H]2O[C@@H]3COC(=O)c4cc(O)c(O)c(O)c4-c4c(cc(O)c(O)c4O)C(=O)O[C@H]3[C@H](OC(=O)c3cc(O)c(O)c(O)c3)[C@H]2OC(=O)c2cc(Oc3c(C(=O)O)cc(O)c(O)c3O)c(O)c(O)c2Oc2cc1cc(O)c2O` [NILOTININ M4], the pIC50 is 4.42 in [1] and 5.50 in data set [2].
Regarding `O=C1O[C@@H]2O[C@@H]3COC(=O)c4cc(O)c(O)c(O)c4-c4c(cc(O)c(O)c4O)C(=O)O[C@H]3[C@H](OC(=O)c3cc(O)c(O)c(O)c3)[C@H]2OC(=O)c2cc(Oc3c(C(=O)O[C@@H]4[C@@H](OC(=O)c5cc(O)c(O)c(O)c5)[C@@H]5OC(=O)c6cc(O)c(O)c(O)c6-c6c(cc(O)c(O)c6O)C(=O)OC[C@H]5O[C@H]4O)cc(O)c(O)c3O)c(O)c(O)c2Oc2cc1cc(O)c2O` [TAMARIXININ A], the pIC50 with Liver microsome was 4.74; in data set [1] it was 4.38; in data set [2], 5.45. Moreover, the inhibition in vivo at 50 mg/kg was determined as 34.4% in the data set on Mus musculus [5] and 25% in the data set with Mus musculus [7]. Also, the inhibition in vivo at 100 mg/kg in the data set with Mus musculus [6] worked out at 39%. Besides, in the data set with Mus musculus [4], the inhibition in vivo at 200 mg/kg came to 69.8%. Besides, in the data set on Mus musculus [8], the inhibition in vivo at 20 mg/kg worked out at 46%. The inhibition entry in the data set on J774 [9], with J774 [10] and in the data set on J774 [11] was “inactive” throughout. Also, in the data set with J774 [3], the result was Active.
As to `Cc1c(C)c2c(c(C)c1O)CCC(C)(C(=O)O)O2` (stereo not drawn) [TROLOX], the pIC50 is 4.12 in data set [1] and 5.10 in data set [2].
